An excerpt weighted towards active compounds, which were near 1.8% of everything screened.
M5 PAM: positive allosteric modulators of human muscarinic M5 receptor; activation, % at 3 µM; CHO-K1 hM5, Fluo-8 calcium, ACh EC20 PAM; 0% = ACh EC20, 100% = ACh EC100; P08912; hit rate 0.3% among 360,000; AID 624038;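 active means activation above the run cutoff, the mean activation of all test compounds plus 3 SD, cut at about 18% in these data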
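Assay system – human M5 receptor in CHO-K1 cells · Read-out – % activation, ACh-normalized · Technique – Fluo-8 calcium fluorescence · Dosing – single-point, 3 µM nominal · Incubation – Fluo-8 loading 80 min at 37 °C plus 30 min room temperature · Repeats – singlicate, one well per test compound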
CHRM5 antagonist: blocks acetylcholine activation of human M5 receptor; CHO-hM5 cells, Fluo-8 calcium fluorescence, ACh EC80; AID 624040; inhibition, % at 3 µM; hit rate 0.59% among 360,000;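 active means inhibition above a per-plate cutoff, the mean of that plate's test compounds plus 3 SD, cut at about 27% in these data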;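 further: 0% = acetylcholine EC80 with DMSO and 100% = DMSO without agonist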
CHRM5 agonist: agonists of human muscarinic M5 receptor (CHRM5); P08912; CHO-K1 hM5 cells, Fluo-8 calcium fluorescence; 0% DMSO wells, 100% maximal acetylcholine response; activation, % at 3 µM; hit rate 0.19% among 360,000;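 active means activation above the run's mean over test compounds plus 3 SD, cut at about 23% in these data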;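 further: signal is peak over basal fluorescence ratio across the kinetic read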
CHRM4 antagonist: antagonists of human muscarinic M4 receptor (CHRM4) | CHO-hM4 cells, ACh EC80, Fluo-8 calcium fluorescence | hit rate 0.73% among 360,000 | inhibition, % at 3 µM;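 active means inhibition above its plate's cutoff, the mean inhibition of sample wells plus 3 SD, cut at about 27% in these data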;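 further: 0% = acetylcholine EC80 with DMSO and 100% = DMSO without agonist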
Target sequence (P08173 whole entry, looked up): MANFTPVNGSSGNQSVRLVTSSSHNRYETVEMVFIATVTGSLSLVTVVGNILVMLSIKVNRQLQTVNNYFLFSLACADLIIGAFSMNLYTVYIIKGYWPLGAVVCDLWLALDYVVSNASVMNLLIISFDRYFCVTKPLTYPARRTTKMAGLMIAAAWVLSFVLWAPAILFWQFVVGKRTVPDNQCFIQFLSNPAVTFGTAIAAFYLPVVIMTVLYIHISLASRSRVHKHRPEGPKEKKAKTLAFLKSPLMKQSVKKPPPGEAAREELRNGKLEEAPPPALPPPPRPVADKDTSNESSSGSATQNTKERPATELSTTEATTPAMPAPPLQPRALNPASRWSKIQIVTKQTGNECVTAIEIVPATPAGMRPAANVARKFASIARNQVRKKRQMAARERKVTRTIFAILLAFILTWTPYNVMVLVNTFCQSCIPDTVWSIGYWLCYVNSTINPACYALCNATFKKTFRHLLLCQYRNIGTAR
CHRM4 PAM: potentiates acetylcholine response at human M4 receptor. hit rate 0.4% among 360,000. AID 624126. P08173. CHO-K1 hM4/Gqi5, Fluo-8 calcium fluorescence, ACh EC20; 0% = ACh EC20, 100% = maximal ACh. activation, % at 3 µM;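 active means activation above its plate's cutoff, the mean activation of sample wells plus 3 SD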
M4 ag: CHRM4 agonism in calcium assay. P08173. CHO-K1 hM4/Gqi5, Fluo-8 calcium fluorescence; vehicle 0%, full acetylcholine response 100%. activation, % at 3 µM. hit rate 0.14% among 360,000;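 active means activation above the run mean over all test wells plus 3 SD, cut at about 32% in these data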;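 further: peak over basal fluorescence ratio per well then scaled between controls; 0% = DMSO wells and 100% = acetylcholine at EC100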
Active calls of the source: *.

SMILES	M5 PAM	CHRM5 antagonist	CHRM5 agonist	CHRM4 antagonist	CHRM4 PAM	M4 ag
O=C1/C(=C\c2ccc(Cl)c(Cl)c2)CN(C(=O)CCN2CCOCC2)C/C1=C/c1ccc(Cl)c(Cl)c1	-1.4	17.4	8.1	43.4*	-7.0	5.7
COc1ccc(CN2CCC(Cc3ccccc3)CC2)cc1OC	0.3	3.6	-6.2	0.2	-7.2	0.8
Nc1nc(-c2ccc3c(c2)CCCC3)cs1	19.8*	9.7	-1.8	-15.3	11.9	-1.8
CCOc1ccc(CCNC(=O)C2CCCN(S(=O)(=O)N3CCCCC3)C2)cc1OCC (configuration not stated)	-4.5	0.3	1.6	0.2	1.3	1.8
CSC1=NSC2=NC(=O)/C(=C/c3coc4ccccc4c3=O)C(=N)N12	-19.2	40.9*	45.2*	17.8	-12.5	33.1*
COC(=O)c1ccc(/C=C/c2c(-c3ccc(OC)cc3)oc3ccccc23)cc1	4.5	-6.4	3.4	4.8	25.8*	0.9
COc1cc(/C=N\NC(=O)CC(=O)NCCc2ccccc2)ccc1O	-4.7	-1.5	-1.7	-8.3	-0.6	0.9
CCOc1cc(C)c(S(=O)(=O)Nc2ccc3cn[nH]c3c2)cc1C	-16.4	29.5*	8.8	16.7	-2.0	14.3
CCN(CC)C(=O)CSc1nc2ccccc2c(=O)n1-c1ccccc1OC	2.8	-6.0	-1.1	-5.2	35.9*	-1.7
Cc1ccc(-c2nnc(CSc3nnc(C)s3)o2)cc1	19.4*	7.6	-2.4	-12.5	4.7	0.5
Cc1ccc(Cn2nnc3c(=O)[nH]c(C4CCN(S(=O)(=O)c5ccc(F)cc5)CC4)nc32)cc1	-2.3	5.3	-2.4	32.3*	-30.8	-1.5
CCOC(=O)C1CCN(Cc2ccc(OCc3ccccc3)cc2)CC1	-10.9	18.6	-19.3	38.8*	-16.2	3.3
CCc1nnc(NS(=O)(=O)c2ccc(NC(=S)NC(=O)/C=C/c3ccc(C(C)C)cc3)cc2)s1	-21.3	11.9	-7.2	27.1*	-13.4	-1.3
COCCNc1oc(COc2cccc(C)c2)nc1C#N	23.8*	8.0	-3.0	-10.5	4.0	0.2
CC(C)CNC(=O)NC(=O)COc1ncnc2sccc12	-4.0	5.6	1.9	11.9	28.2*	1.1
CCOC(=O)Nc1ccc2c(c1)N(C(=O)N1CCN(C)CC1)c1ccccc1S2	-18.2	59.5*	-6.5	6.4	-22.4	5.5
Cc1cc(NC(=O)CN2C(=O)NC(C)(c3ccc(OC(F)F)cc3)C2=O)no1 (configuration not stated)	1.7	6.6	18.6	5.5	9.7	10.3
COc1ccc(C(=O)NNC(=O)CSc2nnnn2C)cc1	19.3*	-4.3	2.0	1.4	12.6	0.1
OC[C@@H]1CN(Cc2ccncc2)C[C@H](n2cnc3c(NC4CCCC4)ncnc32)O1	-2.0	-2.7	-0.9	-11.7	1.4	0.4
COCCNc1nc2cc(-c3cccc(Cl)c3)sc2c(=O)n1C	4.9	-7.8	0.3	-3.3	-3.4	2.1
COc1ccccc1OC(=O)CCN1c2ccccc2Sc2ccccc21	-7.6	8.9	-0.3	-13.8	-2.1	-1.0
Cc1ccc(C(=O)NCCc2nnc3ccc(SCC(=O)Nc4nnc(C)s4)nn23)cc1	-0.6	0.6	-1.0	6.0	4.1	-0.9
CC1CN(C(=O)c2ccc(NS(=O)(=O)c3ccc(C(C)(C)C)cc3)cc2)CC(C)O1 (configuration not stated)	-4.5	1.8	47.9*	12.0	-5.7	33.2*
COCCNc1ncnc2c1cnn2-c1ccc(Cl)cc1	-4.2	19.1	1.6	27.6*	12.7	5.7
CC(C)Oc1ccc(S(=O)(=O)N2CCOCC2)cc1NC(=O)c1ccc(N2CCCC2=O)cc1	-11.9	28.5*	-4.9	-0.9	-4.9	4.2
SMILES	M5 PAM	CHRM5 antagonist	CHRM5 agonist	CHRM4 antagonist	CHRM4 PAM	M4 ag
CCCCNC(=O)CSc1ccc(S(=O)(=O)N2CCOCC2)cn1	-9.8	20.1	0.1	9.2	-6.1	0.5
CCCOc1ccc(C(=O)NNC(=S)NC(=O)c2ccco2)cc1	-29.0	30.6*	59.7*	19.3	-48.5	126.2*
Cc1nc(NC(=O)Nc2ccc(Cl)cc2)sc1C	-5.4	5.2	3.8	28.2*	-0.1	6.8
O=C1Nc2ccccc2N(C(=O)c2ccc(-c3ccccc3)cc2)C1c1nc2ccccc2[nH]1 (configuration not stated)	-1.3	-0.4	-2.0	2.9	2.0	-1.4
Cc1cc(CN(C)C(=O)c2cc(COc3ccc4ncccc4c3)on2)on1	-21.0	13.7	7.9	18.5	-24.0	12.1
O=C(NCc1ccccc1)C(c1ccc(C(F)(F)F)cc1)n1c(=O)c(-c2ccco2)nc2ccccc21 (configuration not stated)	5.5	-5.9	1.8	-22.2	-0.9	0.4
COc1cccc(NC(=O)CSC2=C(C#N)C(c3ccco3)C3=C(CCCC3=O)N2)c1 (configuration not stated)	-8.9	6.3	-1.4	-1.9	-0.9	3.0
Cc1cc(SCC(=O)N(C)CC(=O)Nc2ccc(F)cc2)nc2ccccc12	9.7	-3.6	2.4	-5.4	21.0*	3.6
CCOC(=O)C1(C)CCCN(C(=O)c2ccccc2C(F)(F)F)C1 (configuration not stated)	0.2	-0.1	0.8	-10.9	5.3	0.4
COc1ccccc1NC1=CC(=O)CC(c2ccccc2)C1 (configuration not stated)	-1.7	6.4	-1.9	9.5	0.9	1.7
COc1cc(/C=C2\SC(=S)N(CCC(=O)Nc3ccccc3)C2=O)cc(OC)c1OC	-3.8	5.6	2.3	-4.8	-1.9	1.6
CC(C)(C)NC(=O)C1C(c2ccc(C(F)(F)F)cc2)=Nc2ccccc2N1C(=O)c1cccc(C(F)(F)F)c1 (configuration not stated)	1.4	-6.5	-1.4	5.9	-0.6	1.0
Cc1ccc(S(=O)(=O)N(C)C)cc1NC(=O)C1CCCCN1S(=O)(=O)c1ccccc1 (configuration not stated)	-5.2	2.8	-5.6	-3.3	23.5*	0.9
COC(=O)c1cccc(NC(=O)Nc2ccc(Cl)cc2)c1	-25.9	16.6	3.0	2.2	-8.9	16.9
CCCCCn1nnnc1C1(C)CCC(=O)N1Cc1ccco1 (configuration not stated)	5.0	-9.8	3.8	-4.7	1.1	1.0
COc1ccc(S(=O)(=O)N2CCC(C(=O)NCC(=O)Nc3c(C)cccc3C)CC2)cc1OC	4.2	-7.9	-0.5	-10.0	24.7*	0.2
CN(Cc1ccon1)C(=O)c1ccc2nc(Cc3cccc(Cl)c3)oc2c1	19.1*	-24.0	3.4	-24.9	2.4	4.6
CCn1c(CNc2ccc(C)cc2)nnc1SCC(=O)NCc1ccccc1	-0.9	2.7	-4.9	1.0	30.6*	1.0
COc1ccccc1C(C)NCC(=O)NCc1ccc(C)cc1 (configuration not stated)	2.4	1.7	-7.8	-1.8	0.2	1.4

Compound activity deposited in PubChem BioAssay by The Scripps Research Institute Molecular Screening Center.
